Here are results for 66 compounds from ChEMBL document CHEMBL1123157, “Thromboxane synthetase inhibitors and antihypertensive agents. 1. N-[(1H-imidazol-1-yl)alkyl]aryl amides and N-[(1H-1,2,4-triazol-1-yl)alkyl]aryl amides” (J Med Chem, 1986).

Activity calls are given as the source filed them.

Assay [1] addresses T1, Thromboxane-A synthase (Rattus norvegicus) (UniProt P49430).
T1 sequence (whole entry): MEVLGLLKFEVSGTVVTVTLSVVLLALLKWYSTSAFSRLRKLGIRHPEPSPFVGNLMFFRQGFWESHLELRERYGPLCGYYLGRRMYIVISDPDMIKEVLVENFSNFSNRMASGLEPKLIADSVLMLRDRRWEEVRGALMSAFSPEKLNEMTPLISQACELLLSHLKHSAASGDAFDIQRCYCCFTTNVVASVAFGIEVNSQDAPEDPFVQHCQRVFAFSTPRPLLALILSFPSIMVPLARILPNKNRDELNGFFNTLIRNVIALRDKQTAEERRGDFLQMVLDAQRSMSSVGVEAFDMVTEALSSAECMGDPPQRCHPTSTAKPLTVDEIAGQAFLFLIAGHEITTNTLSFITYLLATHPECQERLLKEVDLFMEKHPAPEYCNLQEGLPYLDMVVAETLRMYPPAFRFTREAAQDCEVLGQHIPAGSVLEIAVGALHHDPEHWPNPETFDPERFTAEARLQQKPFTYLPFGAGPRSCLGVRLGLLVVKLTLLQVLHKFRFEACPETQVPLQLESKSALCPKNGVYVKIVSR
In words: Inhibitory activity for thromboxane synthetase determined by TXB2 levels in platelets from spontaneously hypertensive rats. Also noted: concentration or dose not given beside the values. The conditions noted are these: concentration not given here. Put shortly: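 Washed SHR platelets in oxygenated Krebs phosphate buffer, pH 7.4, 4.5-6.0 × 10^4/μL, incubated with vehicle or drug for 10 min at 37 °C. Stopped with ice and citric acid. Supernatant TXB2 measured by RIA; TXB2 in boiled controls subtracted; % inhibition calculated. IC50 read graphically from % inhibition vs log concentration; single-point screen at 10^-4 M.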

In a further assay the test system is Rattus norvegicus. Briefly: Antihypertensive activity in spontaneously hypertensive rats tested at 100 mg/kg po/day for 2 days. Format: functional, organism-based. Also noted: dose 100 mg/kg. Put shortly: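 Male 16-week-old Okamoto SHR (mean arterial pressure about 170 mmHg), 1-3 rats per compound. Given by gavage in 2% preboiled starch (50 mg/mL), 100 mg/kg or less, with 0.9% NaCl load (25 mL/kg). Second dose without saline 24 h later. Mean arterial pressure measured 28 h after first dose. Active if ≤116 mmHg in one rat or mean ≤122 mmHg in two.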

As usually defined, the inhibition is the change of the read-out against control, counted positive when it falls. With `CC(CCNC(=O)c1ccc(Cl)cc1)n1ccnc1` (stereo not given), in assay [1], the inhibition was determined as 96%. The outcome in the assay on Rattus norvegicus was inactive.

In turn, `O=C(NCCCCCn1cncn1)c1ccc(Cl)cc1` returned an inhibition in assay [1] of 79%. Moreover, in the assay with Rattus norvegicus, the outcome was inactive.

Consider `O=C(NCCCn1cncn1)c1cccc(Br)c1`, for which, in assay [1], the inhibition turned out to be 85%. Further, in the assay with Rattus norvegicus, the outcome was inactive.

In turn, `O=C(NCCCn1cncn1)c1ccc(C(=O)c2ccccc2)cc1` showed an inhibition in assay [1] of 65%. The result with Rattus norvegicus was inactive.

In assay [1], `O=C(NCCCn1cncn1)c1cccc(F)c1` returned an inhibition of 82%. Further, the outcome in the assay on Rattus norvegicus was inactive.

As to `CC(CCNC(=O)c1ccc(Br)cc1)n1ccnc1` (stereo not given), in assay [1], the inhibition was determined as 91%. In addition, the result in the assay on Rattus norvegicus was inactive.

`O=C(Cc1ccc(F)cc1)NCCCn1ccnc1` showed an inhibition in assay [1] of 33%. In the assay on Rattus norvegicus, the outcome was inactive.

In assay [1], `Cc1nccn1CCCNC(=O)c1ccc(Br)cc1` returned an inhibition of 66%. Also, the result in the assay on Rattus norvegicus was inactive.

`O=C(NCCCCn1ccnc1)c1ccccc1` came in with an inhibition in assay [1] of 91%. The result in the assay with Rattus norvegicus was inactive.

On to `O=C(Cc1cccc(Cl)c1)NCCCn1cncn1`, for which the inhibition in assay [1] worked out at 0%. The result with Rattus norvegicus was inactive.

`CNc1ccccc1C(=O)NCCCn1ccnc1` showed an inhibition in assay [1] of 57%. For the same compound, the outcome in the assay on Rattus norvegicus was inactive.

In the case of `O=C(NC/C=C/Cn1ccnc1)c1ccc(Cl)cc1` (stereo in doubt; 52), the inhibition in assay [1] came out at 91%. Besides, the outcome with Rattus norvegicus was inactive.

For the compound `O=C(NCCCn1cncn1)c1ccc(Br)cc1`, the inhibition in assay [1] worked out at 40%. Moreover, the result with Rattus norvegicus was inactive.

In turn, `O=C(COc1ccc(Cl)cc1)NCCCn1ccnc1` yielded an inhibition in assay [1] of 85%. Further, the result with Rattus norvegicus was inactive.

For the compound `O=C(NCCCCn1cncn1)c1cccc(Cl)c1`, in assay [1], the inhibition came to 87%. For the same compound, in the assay with Rattus norvegicus, the outcome was inactive.

Take `O=C(NCCCn1ccnc1)C(=O)c1ccccc1`: in assay [1], the inhibition is 80%. In addition, the result with Rattus norvegicus was inactive.

On to `O=C(NCCCn1cncn1)c1ccccc1-c1ccccc1`, for which the inhibition in assay [1] stood at 65%. Also, in the assay on Rattus norvegicus, the result was inactive.

Turning to `Cc1nccn1CCCNC(=O)c1cccc(C(F)(F)F)c1`, the inhibition in assay [1] amounted to 75%. For the same compound, the outcome with Rattus norvegicus was inactive.

In turn, `CCCCOc1ccc(C(=O)NCCCn2cncn2)cc1` yielded an inhibition in assay [1] of 71%. Besides, the outcome in the assay on Rattus norvegicus was inactive.

`COc1cc(C(=O)NCCCn2ccnc2)cc(OC)c1OC` registered an inhibition in assay [1] of 100%. Besides, the result in the assay on Rattus norvegicus was inactive.

Take `CC(=O)Nc1ccc(C(=O)NCCCn2ccnc2)cc1`: the inhibition in assay [1] amounted to 99%. The outcome in the assay with Rattus norvegicus was inactive.

With `O=C(NCCCn1cncn1)c1ccccc1F`, in assay [1], the inhibition stood at 25%. For the same compound, the result with Rattus norvegicus was inactive.

As to `CS(=O)(=O)c1ccc(C(=O)NCCCn2ccnc2)cc1`, the inhibition in assay [1] came to 80%. The outcome in the assay on Rattus norvegicus was inactive.

For `Cc1nccn1CCCNC(=O)c1ccc(Cl)c(Cl)c1`, the inhibition in assay [1] stood at 82%. In the assay with Rattus norvegicus, the outcome was inactive.

The compound `O=C(O)c1ccc(OCCn2ccnc2)cc1` displayed an inhibition in assay [1] of 98%.

In assay [1], `CC(CCNC(=O)c1cccc(Cl)c1)n1ccnc1` (stereo not given) yielded an inhibition of 93%. Also, the outcome in the assay with Rattus norvegicus was inactive.

In assay [1], `O=C(NCCCn1ccnc1)c1ccccc1` returned an inhibition of 96%. Moreover, the outcome with Rattus norvegicus was inactive.

On to `O=C(NC/C=C/Cn1ccnc1)c1ccc(C(F)(F)F)cc1` (stereo in doubt; 53), for which the inhibition in assay [1] came to 93%. Also, the outcome with Rattus norvegicus was inactive.

`O=C(O)c1ccccc1C(=O)NCCCn1ccnc1` gave an inhibition in assay [1] of 82%. In the assay with Rattus norvegicus, the result was inactive.

In turn, `CC(C)(C)c1ccc(C(=O)NCCCn2cncn2)cc1` came in with an inhibition in assay [1] of 86%. Moreover, the result with Rattus norvegicus was inactive.

As to `O=C(NCCCn1cncn1)c1cccc([N+](=O)[O-])c1`, the inhibition in assay [1] amounted to 72%. Besides, the result in the assay on Rattus norvegicus was inactive.

In the case of `O=C(CCc1ccccc1)NCCCn1ccnc1`, in assay [1], the inhibition worked out at 64%. The result with Rattus norvegicus was inactive.

Compound `O=C(NCCCn1ccnc1)c1ccccc1Br` yielded an inhibition in assay [1] of 50%. For the same compound, the outcome in the assay with Rattus norvegicus was inactive.

`COc1ccc(C(=O)NCCCn2cncn2)cc1`: in assay [1], the inhibition was determined as 70%. In the assay with Rattus norvegicus, the outcome was inactive.

`O=C(NCCn1ccnc1)c1ccc(Cl)c(Cl)c1` displayed an inhibition in assay [1] of 59%. Besides, the result with Rattus norvegicus was inactive.

For the compound `CC(CNC(=O)c1ccc(Cl)cc1)Cn1ccnc1` (stereo not given), in assay [1], the inhibition was found to be 100%. In the assay on Rattus norvegicus, the outcome was inactive.

`Cc1cn(CCCNC(=O)c2ccc(I)cc2)cn1`: in assay [1], the inhibition is 99%. The result in the assay with Rattus norvegicus was inactive.

In assay [1], `O=C(COc1ccccc1)NCCCn1ccnc1` yielded an inhibition of 86%. In addition, the result in the assay on Rattus norvegicus was inactive.

Regarding `O=C(NCCCCCn1ccnc1)c1ccc(Br)cc1`, in assay [1], the inhibition was 100%. In the assay with Rattus norvegicus, the outcome was inactive.

Compound `CN(C)c1ccc(C(=O)NCCCn2ccnc2)cc1` gave an inhibition in assay [1] of 93%. Moreover, the outcome in the assay with Rattus norvegicus was inactive.

Take `CCCCOc1ccc(C(=O)NCCCn2ccnc2)cc1`: in assay [1], the inhibition turned out to be 75%. Moreover, in the assay on Rattus norvegicus, the result was inactive.

For the compound `O=C(NCCCCn1ccnc1)c1ccc(Cl)c(Cl)c1`, the inhibition in assay [1] came out at 100%. In addition, the result with Rattus norvegicus was inactive.

Consider `O=C(NCCCn1ccnc1)C1CC1c1ccccc1` (stereo not given), for which the inhibition in assay [1] worked out at 100%. Also, the outcome in the assay with Rattus norvegicus was inactive.

Consider `CC(=O)Nc1ccc(C(=O)NCCCn2cncn2)cc1`, for which, in assay [1], the inhibition came to 75%. Further, the outcome in the assay with Rattus norvegicus was inactive.

`O=C(NCCCCCn1cncn1)c1ccc(Br)cc1` returned an inhibition in assay [1] of 81%. Moreover, the result in the assay with Rattus norvegicus was inactive.

In assay [1], `O=C(NCCCCCCCCn1ccnc1)c1ccc(Br)cc1` had an inhibition of 100%.

In assay [1], `O=C(O)c1ccccc1C(=O)NCCCn1cncn1` showed an inhibition of 23%. In addition, the outcome with Rattus norvegicus was inactive.

On to `CC(=O)c1ccc(C(=O)NCCCn2ccnc2)cc1`, for which the inhibition in assay [1] was 90%. Besides, the result in the assay with Rattus norvegicus was inactive.

In assay [1], `O=C(NCCCCn1cncn1)c1ccc(C(F)(F)F)cc1` returned an inhibition of 38%. In the assay with Rattus norvegicus, the outcome was inactive.

Regarding `Cc1nccn1CCCNC(=O)c1cccc(Br)c1`, in assay [1], the inhibition was 64%. The outcome in the assay on Rattus norvegicus was inactive.

Turning to `O=C(NCCCn1cncn1)c1cccc(C(F)(F)F)c1`, the inhibition in assay [1] was determined as 71%. The outcome with Rattus norvegicus was inactive.

Turning to `CC(CNC(=O)c1ccc(Cl)c(Cl)c1)Cn1ccnc1` (stereo not given), in assay [1], the inhibition was 86%. For the same compound, in the assay on Rattus norvegicus, the outcome was inactive.

With `O=C(NCCCn1ccnc1)c1ccccc1Cl`, the inhibition in assay [1] was 100%. Further, in the assay on Rattus norvegicus, the result was inactive.

Take `O=C(NCCCn1ccnc1)c1ccc(F)cc1`: the inhibition in assay [1] stood at 87%. For the same compound, the result in the assay on Rattus norvegicus was inactive.

In assay [1], `O=C(NC/C=C/Cn1ccnc1)c1ccc(C(F)(F)F)cc1` (stereo in doubt; 54) yielded an inhibition of 95%. Besides, the result in the assay on Rattus norvegicus was inactive.

`O=C(NCCCCn1cncn1)c1ccccc1-c1ccccc1` displayed an inhibition in assay [1] of 89%. The result in the assay with Rattus norvegicus was inactive.

`O=C(NCCCn1ccnc1)c1ccccc1F` yielded an inhibition in assay [1] of 84%. In addition, the outcome in the assay with Rattus norvegicus was inactive.

`O=C(NCCCn1ccnc1)c1ccc(Cl)c(Cl)c1`: the inhibition in assay [1] came to 93%. Moreover, the result with Rattus norvegicus was inactive.

`O=C(NCCCn1cncn1)c1ccc(Cl)cc1` registered an inhibition in assay [1] of 16%. Further, in the assay with Rattus norvegicus, the outcome was inactive.

Compound `COc1ccc(C(=O)NCCCn2ccnc2)cc1` yielded an inhibition in assay [1] of 89%. For the same compound, in the assay with Rattus norvegicus, the result was inactive.

Turning to `COc1cc(C(=O)NCCCn2cncn2)cc(OC)c1OC`, in assay [1], the inhibition was 64%. In addition, the outcome with Rattus norvegicus was inactive.

`O=C(NCCCn1ccnc1)c1ccc(C(=O)c2ccccc2)cc1`: the inhibition in assay [1] was found to be 100%. Besides, the outcome with Rattus norvegicus was inactive.

Regarding `CCc1nccn1CCCNC(=O)c1ccc(Cl)cc1`, the inhibition in assay [1] worked out at 32%. Further, the result in the assay with Rattus norvegicus was inactive.

For `O=C(NC/C=C/Cn1ccnc1)c1ccc(Cl)cc1` (stereo in doubt; 51), the inhibition in assay [1] worked out at 100%. In addition, the result with Rattus norvegicus was inactive.

Regarding `O=C(NCCCCn1cncn1)c1ccc(Br)cc1`, the inhibition in assay [1] came to 88%. The result in the assay with Rattus norvegicus was inactive.

As to `Cc1ccc(C(=O)NCCCn2ccnc2)cc1`, the inhibition in assay [1] is 83%. The outcome with Rattus norvegicus was inactive.
